pIC50: −log10 of the molar value.
Tests used:
[1] = Potency index, ratio of silibinin IC50 to compound IC50 for antiproliferative activity against human PC3 cells; format: functional, PC-3
Summary of the method: (§1)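 Ratio of silibinin IC50 to derivative IC50. Both come from the 3-day WST-1 assay run in parallel (5 doses, absorbance at 430 nm, IC50 from linear fit, at least triplicates).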

[2] = Antiproliferative activity against human DU145 cells assessed as reduction in cell viability after 3 days by WST-1 cell proliferation assay; format: functional, cell-based; settings: DU-145, 72 h
Summary of the method: (§2)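 Cells from ATCC; PC-3 and LNCaP grown in RPMI-1640, DU145 in EMEM, each with 10% FBS and 1% penicillin/streptomycin, 37 °C, 5% CO2. 3,200 cells per well, treated at 5 concentrations for 3 days with 0.25% DMSO as vehicle control. WST-1 reagent added, 3 h at 37 °C, absorbance read at 430 nm. IC50 from linear fit of at least five doses, mean of at least triplicates.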

[3] = Potency index, ratio of silibinin IC50 to compound IC50 for antiproliferative activity against human DU145 cells; format: functional, DU-145; summary of the method: as §1
LNCaP [4] = assay: Antiproliferative activity against human LNCAP cells assessed as reduction in cell viability after 3 days by WST-1 cell proliferation assay; format: functional, cell-based; settings: 72 h; summary of the method: as §2
[5] = Antiproliferative activity against human PC3 cells assessed as reduction in cell viability after 3 days by WST-1 cell proliferation assay; format: functional, cell-based; settings: PC-3, 72 h; summary of the method: as §2
LNCaP [6] = assay: Potency index, ratio of silibinin IC50 to compound IC50 for antiproliferative activity against human LNCAP cells; format: functional; summary of the method: as §1

| pIC50 (LNCaP [4]) | Structure (SMILES) | Ratio IC50 [1] | pIC50 [2] | Ratio IC50 [3] | pIC50 [5] | Ratio IC50 (LNCaP [6]) |
| --- | --- | --- | --- | --- | --- | --- |
| 5.34 | CCCCCOc1cc(O)c2c(=O)c(O)c(-c3ccc4c(c3)OC(c3ccc(O)c(OC)c3)C(CO)O4)oc2c1 (stereo unspecified) | 12 | 5.16 | 14 | 5.22 | 9 |
| 6.36 | COc1cc(O)c2c(c1)O[C@H](c1ccc3c(c1)OC(c1ccc(O)c(OC)c1)C(CO)O3)[C@@H](O)C2=O (stereo partly specified) | 6 | 4.60 | 4 | 4.91 | 98 |
| 5.36 | CCCOc1cc(O)c2c(=O)c(O)c(-c3ccc4c(c3)OC(c3ccc(O)c(OC)c3)C(CO)O4)oc2c1 (stereo unspecified) | 15 | 5.27 | 17 | 5.33 | 10 |
| < 4.00 | CCCCCCCOc1cc(O)c2c(=O)c(OCCCCCCC)c(-c3ccc4c(c3)OC(c3ccc(O)c(OC)c3)C(CO)O4)oc2c1 (stereo unspecified) | <1 | < 4.00 | <1 | < 4.00 | <1 |
| 5.33 | CCCOc1cc(O)c2c(c1)O[C@H](c1ccc3c(c1)OC(c1ccc(O)c(OC)c1)C(CO)O3)[C@@H](O)C2=O (stereo partly specified) | 4 | 4.52 | 3 | 4.73 | 9 |
| 4.54 | CCCCCOc1cc(O)c2c(=O)c(OCCCCC)c(-c3ccc4c(c3)OC(c3ccc(O)c(OC)c3)C(CO)O4)oc2c1 (stereo unspecified) | 1 | 4.54 | 3 | 4.28 | 1 |
| 4.33 | CCCCOc1cc(O)c2c(=O)c(OCCCC)c(-c3ccc4c(c3)OC(c3ccc(O)c(OC)c3)C(CO)O4)oc2c1 (stereo unspecified) | 2 | 4.44 | 3 | 4.34 | 1 |
| 5.56 | COc1cc(O)c2c(=O)c(O)c(-c3ccc4c(c3)OC(c3ccc(O)c(OC)c3)C(CO)O4)oc2c1 (stereo unspecified) | 30 | 5.10 | 12 | 5.62 | 16 |
| < 4.00 | COc1cc(C2Oc3cc(-c4oc5cc(OCc6ccccc6)cc(O)c5c(=O)c4OCc4ccccc4)ccc3OC2CO)ccc1O (stereo unspecified) | <1 | < 4.00 | <1 | < 4.00 | <1 |
| 5.60 | CCCCOc1cc(O)c2c(c1)O[C@H](c1ccc3c(c1)OC(c1ccc(O)c(OC)c1)C(CO)O3)[C@@H](O)C2=O (stereo partly specified) | 14 | 4.92 | 8 | 5.27 | 17 |
| 5.78 | CCCCCCOc1cc(O)c2c(c1)O[C@H](c1ccc3c(c1)OC(c1ccc(O)c(OC)c1)C(CO)O3)[C@@H](O)C2=O (stereo partly specified) | 12 | 4.95 | 8 | 5.22 | 26 |
| 5.34 | CCCCCCCOc1cc(O)c2c(c1)O[C@H](c1ccc3c(c1)OC(c1ccc(O)c(OC)c1)C(CO)O3)[C@@H](O)C2=O (stereo partly specified) | 7 | 4.76 | 5 | 4.96 | 9 |
| < 4.00 | CCCCCCOc1cc(O)c2c(=O)c(OCCCCCC)c(-c3ccc4c(c3)OC(c3ccc(O)c(OC)c3)C(CO)O4)oc2c1 (stereo unspecified) | <1 | < 4.00 | <1 | < 4.00 | <1 |
| 4.96 | CCCOc1cc(O)c2c(=O)c(OCCC)c(-c3ccc4c(c3)OC(c3ccc(O)c(OC)c3)C(CO)O4)oc2c1 (stereo unspecified) | 5 | 4.69 | 5 | 4.76 | 4 |
| 5.40 | CCCCCCOc1cc(O)c2c(=O)c(O)c(-c3ccc4c(c3)OC(c3ccc(O)c(OC)c3)C(CO)O4)oc2c1 (stereo unspecified) | 10 | 5.05 | 11 | 5.16 | 11 |
| 5.75 | CCCCCOc1cc(O)c2c(c1)O[C@H](c1ccc3c(c1)OC(c1ccc(O)c(OC)c1)C(CO)O3)[C@@H](O)C2=O (stereo partly specified) | 12 | 5.05 | 10 | 5.21 | 24 |
| 5.25 | CCOc1cc(O)c2c(=O)c(OCC)c(-c3ccc4c(c3)OC(c3ccc(O)c(OC)c3)C(CO)O4)oc2c1 (stereo unspecified) | 9 | 4.98 | 9 | 5.07 | 8 |
| 5.32 | CCCCCCCOc1cc(O)c2c(=O)c(O)c(-c3ccc4c(c3)OC(c3ccc(O)c(OC)c3)C(CO)O4)oc2c1 (stereo unspecified) | 10 | 5.13 | 12 | 5.15 | 9 |
| 6.46 | CCOc1cc(O)c2c(c1)O[C@H](c1ccc3c(c1)OC(c1ccc(O)c(OC)c1)C(CO)O3)[C@@H](O)C2=O (stereo partly specified) | 5 | 4.56 | 3 | 4.79 | 123 |
| 5.50 | CCCCOc1cc(O)c2c(=O)c(O)c(-c3ccc4c(c3)OC(c3ccc(O)c(OC)c3)C(CO)O4)oc2c1 (stereo unspecified) | 16 | 5.24 | 16 | 5.34 | 13 |
| 4.37 | COc1cc(C2Oc3cc([C@H]4Oc5cc(O)cc(O)c5C(=O)[C@@H]4O)ccc3OC2CO)ccc1O (stereo partly specified) [SILIBININ] | – | 4.03 | – | 4.14 | – |
| 5.43 | COc1cc(C2Oc3cc(-c4oc5cc(OCc6ccccc6)cc(O)c5c(=O)c4O)ccc3OC2CO)ccc1O (stereo unspecified) | 9 | 5.05 | 10 | 5.10 | 12 |
| 5.69 | COc1cc(C2Oc3cc([C@H]4Oc5cc(OCc6ccccc6)cc(O)c5C(=O)[C@@H]4O)ccc3OC2CO)ccc1O (stereo partly specified) | 14 | 5.06 | 11 | 5.28 | 21 |
| 5.16 | COc1cc(O)c2c(=O)c(OC)c(-c3ccc4c(c3)OC(c3ccc(O)c(OC)c3)C(CO)O4)oc2c1 (stereo unspecified) | 5 | 4.65 | 4 | 4.82 | 6 |

Source: ChEMBL document CHEMBL3763115, “Silibinin derivatives as anti-prostate cancer agents: Synthesis and cell-based evaluations” (Eur J Med Chem, 2016)
